Most compounds without a hit are left out; they make up all but 3.7% or so of the library.
b-catenin transl – modulators of beta-catenin nuclear translocation. HeLa beta-catenin nuclear translocation, immunofluorescence imaging. nuclear translocation activity, % at 5 µM. 190,000 compounds, 0.3% hits;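 active = nuclear translocation activity above 50% at 5 µM, with a well cell count of 50 or more; inconclusive = wells under 50 cells across six images, flagged as toxic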;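 also: per-cell ratio of nuclear to cytoplasmic median beta-catenin stain intensity; plate controls were DMSO negative control for no effect and GSK-3 inhibitor IX positive control for full effect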
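Test system: human HeLa cell line; Doses: 5 µM primary, 0.02–20 µM confirmation; Incubation: 24 h compound exposure, 37°C; Detection: beta-catenin immunofluorescence imaging with DAPI; Read-out: beta-catenin nuclear/cytoplasmic ratio, % activation.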
ROMK primary – human ROMK K+ channel modulation, primary screen | B-score at 10 µM | Tet-inducible ROMK, thallium flux fluorescence; actives lie on both sides | AID 1918 | P48048 | 130,000 compounds, 2% hits;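 active = signal ratio slope over the read window, or its plate-corrected B-score, at least 3 SD from the plate mean, either direction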;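 also: B-score of the F/F0 ratio slope over 7 to 12 s after thallium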
MT stabilize HCS – microtubule stabilizers in HeLa cells; HeLa tubulin immunostaining HCS, 24 h; share of cells brighter than vehicle mean+2SD; % tubulin-high responders, % at 10 µM; 200,000 compounds, 0.83% hits;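 active = plate Z-score above 3 for both tubulin-high and condensed-nucleus cell shares, with cell loss under 80%, at 10 µM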;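 also: anti alpha tubulin signal scored within the nucleus-defined area of each cell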
KCC2 mod – modulates chloride dependent transport by human KCC2. 190,000 compounds, 2.2% hits. Q9H2X9. B-score of Tl+ flux slope (higher = more flux/activation; lower = inhibition) at 10 µM. KCC2 cells, thallium flux FluoZin-2 fluorescence. AID 1456;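 active = thallium flux slope and its plate-corrected score both differing from the plate sample mean at a set confidence after two filtering rounds, in either direction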;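 also: slope of fluorescence scaled to starting intensity during 10 to 20 s after thallium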
Target sequence (Q9H2X9 whole entry, looked up): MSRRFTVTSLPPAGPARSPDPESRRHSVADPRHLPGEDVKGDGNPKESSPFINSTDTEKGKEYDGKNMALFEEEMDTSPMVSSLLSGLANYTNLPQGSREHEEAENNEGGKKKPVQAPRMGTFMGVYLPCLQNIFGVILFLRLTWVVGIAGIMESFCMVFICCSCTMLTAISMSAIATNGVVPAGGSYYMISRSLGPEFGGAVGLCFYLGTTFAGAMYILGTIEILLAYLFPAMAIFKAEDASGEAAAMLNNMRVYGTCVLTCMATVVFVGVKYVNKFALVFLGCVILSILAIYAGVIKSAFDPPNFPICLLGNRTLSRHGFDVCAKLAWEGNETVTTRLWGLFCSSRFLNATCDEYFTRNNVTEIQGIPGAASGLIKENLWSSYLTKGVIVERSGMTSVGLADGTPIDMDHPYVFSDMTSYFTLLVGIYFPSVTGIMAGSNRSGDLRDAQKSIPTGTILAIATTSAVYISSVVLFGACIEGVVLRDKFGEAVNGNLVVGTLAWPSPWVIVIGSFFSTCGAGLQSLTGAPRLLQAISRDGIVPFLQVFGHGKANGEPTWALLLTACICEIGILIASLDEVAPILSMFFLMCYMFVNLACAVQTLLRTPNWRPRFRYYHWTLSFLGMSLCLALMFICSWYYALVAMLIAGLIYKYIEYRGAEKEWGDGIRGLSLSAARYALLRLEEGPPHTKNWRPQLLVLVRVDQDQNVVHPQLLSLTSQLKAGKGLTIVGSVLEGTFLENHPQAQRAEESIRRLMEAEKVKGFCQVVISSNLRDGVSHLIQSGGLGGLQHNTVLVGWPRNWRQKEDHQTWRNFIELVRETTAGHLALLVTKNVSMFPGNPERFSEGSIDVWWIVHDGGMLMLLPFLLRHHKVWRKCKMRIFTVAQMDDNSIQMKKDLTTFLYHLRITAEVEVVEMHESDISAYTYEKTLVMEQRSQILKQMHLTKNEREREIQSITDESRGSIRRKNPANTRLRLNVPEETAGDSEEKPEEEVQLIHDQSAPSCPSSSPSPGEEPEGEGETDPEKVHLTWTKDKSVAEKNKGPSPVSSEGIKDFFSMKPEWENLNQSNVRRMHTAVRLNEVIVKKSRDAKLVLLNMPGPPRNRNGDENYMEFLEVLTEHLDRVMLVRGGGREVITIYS
Redox H2O2 prof – compounds producing H2O2 with reducing agent – biochemical, NIH compound library profiling, artefact control for MLSCN library redox annotation, primary screen; DTT-dependent redox cycling H2O2, phenol red/HRP absorbance; 100% = 100 µM peroxide control, 0% = buffer; activation, % at 10 µM; 200,000 compounds, 0.03% hits; AID 878;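 active = activation of at least 50% relative to the plate's high and low controls in the primary single-dose screen; inactive = activation below 50%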;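 also: compound incubated with DTT at 0.8 mM final as the reducing agent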
KCC2 secondary – confirmation of human KCC2 transport modulators; 3,700 compounds, 15% hits; AID 1713; shares compounds with KCC2 mod; HEK293-KCC2, thallium flux, FluoZin2 fluorescence; stronger effect = higher value; normalised thallium flux (F/F0 slope) at 10 µM;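 active = thallium flux slope above the same plate's solvent-only control mean plus 3 SD; inconclusive = the two replicate wells disagree; inactive = no significant difference from solvent-only control wells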
KCC2 bumet counter – thallium flux despite bumetanide block in KCC2 cells, secondary assay 3; shares compounds with KCC2 mod; HEK293-KCC2 + bumetanide/ouabain, thallium flux FluoZin2; stronger effect = higher value; normalized thallium flux at 10 µM; 3,700 compounds, 49% hits; AID 1714;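 active = thallium entry rate above the same plate's blocked-transporter control wells by more than 3 SD; inconclusive = the two repeat wells disagree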;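 also: raw slope of fluorescence over initial fluorescence between 10 and 20 s after thallium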
KCC2 sec2 – KCC2 (human) modulation, second secondary assay | shares compounds with KCC2 mod | HEK293-KCC2, thallium flux FluoZin2 fluorescence; actives lie on both sides; F/F0 rise rate, 10–20 s post-thallium | normalized thallium flux at 10 µM | 3,700 compounds, 23% hits | AID 1715;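 active = thallium flux slope more than 3 SD above or below the plate's solvent-only control mean, mostly below; inconclusive = the two repeat wells disagreed; inactive = no significant shift from solvent-only controls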;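 also: raw slope with 0.1% DMSO as baseline and bumetanide as block control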
HEK counter1 – parental HEK flux effect, counter-screen; shares compounds with KCC2 mod; HEK293 parental cells, thallium flux FluoZin2, ouabain; baseline-ratio fluorescence slope, 10–20 s after thallium; thallium flux rate (normalised fluorescence) at 10 µM; 3,700 compounds, 46% hits;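 active = thallium flux rate significantly above the same plate's solvent-only control wells, beyond their mean plus 3 SD; inconclusive = the two replicate wells gave conflicting results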
KCC2 retest ouab – KCC2 (human) modulation, ouabain retest; 3,700 compounds, 48% hits; raw Tl+ flux slope (below DMSO = inhibition, above = activation) at 10 µM; shares compounds with KCC2 mod; HEK293-KCC2, thallium flux FluoZin2 fluorescence; bidirectional: low = inhibitor, high = activator;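 active = thallium flux slope beyond 3 SD from same-plate DMSO control mean in most replicates, usually higher, sometimes lower; inconclusive = repeat tests gave conflicting results; inactive = no significant difference from controls in most replicates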;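 also: slope of initial-normalized fluorescence between seconds 10 and 20 after thallium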
HEK counter2 – parental HEK flux effect, counter-screen 2. AID 1718. thallium flux slope at 10 µM. 3,700 compounds, 33% hits. shares compounds with KCC2 mod. HEK293 parental, thallium flux FluoZin-2 fluorescence slope;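 active = thallium flux slope above the same plate's solvent-control mean plus 3 SD in both duplicate wells; inconclusive = duplicate wells that disagreed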;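 also: run without ouabain in cells lacking the KCC2 cotransporter; slope of fluorescence scaled to its starting value between 10 and 20 s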
Numbers without * were called inactive.

Results for CN(C)c1ccc(NC(=O)c2sc(SCC(=O)Nc3nccs3)nc2N)cc1 ?
b-catenin transl: -5; ROMK primary: -0.15; MT stabilize HCS: 7; KCC2 mod: 14*; Redox H2O2 prof: 0; KCC2 secondary: 0.0061; KCC2 bumet counter: 0.013*; KCC2 sec2: 0.034; HEK counter1: 0.012*; KCC2 retest ouab: inconclusive; HEK counter2: 0.014*

How did CCc1ccc(OCc2n[nH]c(=S)n2Cc2ccccc2)cc1 do in these assays?
b-catenin transl: -1; ROMK primary: 0.69; MT stabilize HCS: 1; KCC2 mod: 15*; Redox H2O2 prof: -1; KCC2 secondary: 0.0095; KCC2 bumet counter: 0.036*; KCC2 sec2: 0.03; HEK counter1: 0.015*; KCC2 retest ouab: inconclusive; HEK counter2: 0.011*

Results for COc1ccc(NC(=S)N(CCCN2CCN(C)CC2)Cc2cccs2)cc1 ?
b-catenin transl: -2; ROMK primary: 0.53; MT stabilize HCS: 3; KCC2 mod: 0.99; Redox H2O2 prof: 0

Results for O=C(O)COn1c(-c2ccc(Cl)cc2)nc2ccc(Cl)cc21 ?
b-catenin transl: 1; ROMK primary: 0.22; MT stabilize HCS: 2; KCC2 mod: -0.57; Redox H2O2 prof: -1

What do the screens show for `CCCNC(=O)c1ccccc1NC(=O)c1ccccc1SC`?
b-catenin transl: 0; ROMK primary: 0.062; MT stabilize HCS: 5; KCC2 mod: -0.5; Redox H2O2 prof: 0

How did C/C(=N\Nc1nc2ccc(Cl)cc2o1)c1ccccc1 do in these assays?
b-catenin transl: -1; ROMK primary: 0.55; KCC2 mod: 10*; KCC2 secondary: 0.0064; KCC2 bumet counter: 0.0049; KCC2 sec2: 0.033; HEK counter1: 0.013*; KCC2 retest ouab: 0.022; HEK counter2: 0.015*

What do the screens show for `O=C(CCc1nc2ccccc2s1)N1CCN(S(=O)(=O)c2cccs2)CC1`?
b-catenin transl: -1; ROMK primary: -0.81; MT stabilize HCS: 2; KCC2 mod: -4.1*; Redox H2O2 prof: 3; KCC2 secondary: 0.007; KCC2 bumet counter: 0.0053; KCC2 sec2: 0.038; HEK counter1: 0.0041; KCC2 retest ouab: 0.018; HEK counter2: 0.011

What do the screens show for `CNc1oc(Cc2cccc3ccccc23)nc1C#N`?
b-catenin transl: -3; ROMK primary: -1.8; MT stabilize HCS: 7; Redox H2O2 prof: 0; KCC2 secondary: 0.011; KCC2 bumet counter: 0.0082*; KCC2 sec2: inconclusive; HEK counter1: 0.0079; KCC2 retest ouab: 0.014*; HEK counter2: inconclusive

Results for CCOC(=O)c1ccc(Oc2nc(NC)nc(OC)n2)cc1 ?
ROMK primary: -0.39; MT stabilize HCS: 2; KCC2 mod: -4.2*; Redox H2O2 prof: 1; KCC2 secondary: 0.0089; KCC2 bumet counter: 0.0071; KCC2 sec2: 0.036; HEK counter1: 0.0045; KCC2 retest ouab: 0.02; HEK counter2: 0.011
